Assay outcomes: PubChem BioAssay, several laboratories
NadD inh = inhibitors of S. aureus NadD, primary screen, biochemical, colorimetric, uHTS; inhibition, % at 20 µM; AID 602399, 2012; purified NadD enzyme, colorimetric absorbance read-out; hit rate 0.78% among 360,000; in the data active = inhibition above about 26%
ABHD5-PLIN5 inh = ABHD5-PLIN5 interaction inhibitors, primary screen, cell lysate, split luciferase complementation, luminescence; inhibition, % at 4 µM; Split G. princeps luciferase complementation, 4 h; Perilipin-5 (Homo sapiens) + 1-acylglycerol-3-phosphate O-acyltransferase ABHD5 (Homo …; hit rate 0.78% among 360,000;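 active = inhibition above the mean inhibition across every tested compound plus 3 SD, cut at about 22% in these data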;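 note: 0% = DMSO only wells and the 100% control is not disclosed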
Target sequence (Q00G26 whole entry, looked up): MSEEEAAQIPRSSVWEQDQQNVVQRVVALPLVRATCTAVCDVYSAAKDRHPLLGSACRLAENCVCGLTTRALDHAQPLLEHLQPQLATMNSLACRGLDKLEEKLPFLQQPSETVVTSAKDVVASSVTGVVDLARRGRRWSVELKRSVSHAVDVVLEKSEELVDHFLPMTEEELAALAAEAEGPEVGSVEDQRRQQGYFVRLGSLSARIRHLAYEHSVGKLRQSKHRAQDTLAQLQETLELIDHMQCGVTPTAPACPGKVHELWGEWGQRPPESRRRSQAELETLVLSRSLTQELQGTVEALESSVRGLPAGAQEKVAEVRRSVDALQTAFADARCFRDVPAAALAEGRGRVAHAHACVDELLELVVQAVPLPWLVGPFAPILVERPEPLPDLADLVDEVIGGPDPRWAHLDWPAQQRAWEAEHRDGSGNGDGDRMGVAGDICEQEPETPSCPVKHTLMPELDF
Target sequence (Q8WTS1 whole entry, looked up): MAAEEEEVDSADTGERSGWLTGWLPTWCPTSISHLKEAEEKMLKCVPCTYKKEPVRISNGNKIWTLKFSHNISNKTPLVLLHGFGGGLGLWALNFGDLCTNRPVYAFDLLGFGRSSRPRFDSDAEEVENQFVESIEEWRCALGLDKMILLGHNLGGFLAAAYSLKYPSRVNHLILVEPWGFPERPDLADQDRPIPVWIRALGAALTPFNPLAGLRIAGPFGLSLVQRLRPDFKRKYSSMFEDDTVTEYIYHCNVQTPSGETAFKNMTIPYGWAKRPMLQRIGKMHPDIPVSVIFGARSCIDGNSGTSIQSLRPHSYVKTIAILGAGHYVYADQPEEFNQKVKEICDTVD
core dimer inh = inhibitors of HCV core protein dimerization, primary screen, biochemical, TR-FRET, high-throughput | TR-FRET GST/Flag-core106 dimerization, 1536-well | inhibition, % at 5 µM | hit rate 0.33% among 300,000 | AID 1899, 2009;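 active = inhibition above the mean of all tested compounds plus 3 SD, set per screening campaign, cut at about 45% in these data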
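Assay system: Tagged HCV core106 pair (GST and Flag) | Buffer or medium: KF-containing HEPES buffer, pH 7.45, DTT, CHAPS, BSA | Also added: Eu donor and XL665 acceptor anti-tag antibodies | Dosing: One concentration, 5 µM, in 0.5% DMSO | Timing: 4 h at 22.5 °C | Technique: TR-FRET 671 and 617 nm emission | Repeats: Singlicate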
rCAG binder = binders of r(CAG) RNA repeats, primary screen, biochemical, fluorescence; hit rate 1.3% among 370,000; r(CAG) RNA repeat, TO-PRO-1 dye displacement fluorescence; inhibition, % at 3 µM;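 active = inhibition above the plate cutoff, the mean of all test compounds on that plate plus 3 SD, cut at about 35% in these data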;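 note: 0% = DMSO alone and 100% = 100 µM mitoxantrone as full dye displacement; higher means more dye released from RNA so lower well fluorescence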
Numbers without * were called inactive. Only some compounds are listed: those with a hit (about 2.6% of all), similar ones and a draw of the others.

O=[N+]([O-])c1cc(CN2CCN(c3ccccc3)CC2)c(O)c2ncccc12 was read as NadD inh 71*, ABHD5-PLIN5 inh 1, core dimer inh -8 and rCAG binder 2.
For CCOC(=O)[C@]12CCCC=C1N(Cc1ccc3c(c1)OCO3)C(=O)[C@H](CC(=O)NCC1CCCCC1)C2 the results were NadD inh 5, ABHD5-PLIN5 inh -4 and rCAG binder 4.
`NC(=O)N=Nc1c(O)[nH]c2ccc([N+](=O)[O-])cc12` gave NadD inh 0, ABHD5-PLIN5 inh 4, core dimer inh -8 and rCAG binder 2.
Screening O=C(O)c1cc(S(=O)(=O)Nc2ccc3oc(=O)sc3c2)ccc1O returned core dimer inh -10 and rCAG binder 60*.
Screening O=C(COC(=O)c1ccc2c(c1)C(=O)N(Cc1ccncc1)C2=O)Nc1ccccc1[N+](=O)[O-] returned NadD inh 25, ABHD5-PLIN5 inh 9, core dimer inh 54* and rCAG binder 13.
`COc1ccc(-c2nnc(Nc3nc4c(OC)cccc4s3)o2)c(OC)c1` gave NadD inh 3, ABHD5-PLIN5 inh 9, core dimer inh 5 and rCAG binder 51*.
Screening COC(=O)c1ccc2nc(-c3ccc(Cl)cc3)c(Cc3ccccc3)n2c1 returned rCAG binder 6.
COc1cc2c(=O)n(Cc3ccco3)c(=O)n(CC(=O)c3cccc(Br)c3)c2cc1OC was read as core dimer inh 47*.
Screening CCN(CC)c1ccc2c(-c3ccc(S(=O)(=O)O)cc3S(=O)(=O)[O-])c3ccc(=[N+](CC)CC)cc-3oc2c1 returned NadD inh 5, ABHD5-PLIN5 inh 12 and core dimer inh 68*.
For N#C/C(=C/c1ccc(N2CCOCC2)o1)c1ccc(Br)cc1 the results were NadD inh 17, ABHD5-PLIN5 inh 63*, core dimer inh -12 and rCAG binder 15.
Screening CCOC(=O)c1c(NC(C)=O)sc2c(OCCN(CC)CC)c(Br)ccc12 returned NadD inh -8, ABHD5-PLIN5 inh 6, core dimer inh -1 and rCAG binder 2.
COc1cc(/C=C(\C#N)c2nc3ccc(C)cc3[nH]2)cc([N+](=O)[O-])c1O was read as NadD inh 19, ABHD5-PLIN5 inh 7 and rCAG binder 63*.
Screening COC(=O)[C@]12C[C@H](CC(=O)N3CCN(C(=O)C4CC4)CC3)C(=O)N(Cc3ccc4c(c3)OCO4)C1=C[C@H](COCc1ccccc1)O[C@@H]2C returned rCAG binder 5.
Screening COC(=O)C[C@H]1CC[C@@H]2[C@H](COc3ccc(NS(C)(=O)=O)cc3C(=O)N2C)O1 returned rCAG binder 0.
`COc1cc(N2Cc3ccccc3C2)ccc1C=O` gave NadD inh 14, ABHD5-PLIN5 inh -3, core dimer inh 46* and rCAG binder 16.
For Cc1cc(=O)oc2cc(OCc3ccc(C(=O)OCC(=O)NC4CCS(=O)(=O)C4)cc3)ccc12 (centres undefined) the results were NadD inh -1, ABHD5-PLIN5 inh -1, core dimer inh 3 and rCAG binder 6.
For COc1ccc(N2Cc3cccc(C(=O)O)c3C2=O)cc1 the results were NadD inh 0, ABHD5-PLIN5 inh 0 and core dimer inh 48*.
Screening COc1cccc(/C=N/NC(=O)c2cc(-c3ccccn3)nc3ccccc23)c1O returned NadD inh 48*, ABHD5-PLIN5 inh -4 and rCAG binder 19.
For O=C(/C=C/c1ccccc1)NC(NC(=S)Nc1cccc(O)c1)C(Cl)(Cl)Cl (centres undefined) the results were NadD inh -1, ABHD5-PLIN5 inh -7, core dimer inh 7 and rCAG binder 24.
For NC(=S)n1[nH]c(-c2ccc([N+](=O)[O-])cc2)c(N=Nc2ccc(O)cc2)c1=O the results were NadD inh 54*, ABHD5-PLIN5 inh -5, core dimer inh 25 and rCAG binder 7.
For CC(/C=C/c1ccco1)=N/NC(=O)c1ccccc1Cl the results were NadD inh 1, ABHD5-PLIN5 inh 22*, core dimer inh 4 and rCAG binder 12.
Screening O=C(O)C1C(c2ccccc2)C(C(=O)OCCCO)C1c1ccccc1 (centres undefined) returned NadD inh 8, ABHD5-PLIN5 inh -1, core dimer inh -3 and rCAG binder 4.
COC(=O)/C=c1/s/c(=C(\C#N)C(=O)NCc2ccco2)n(-c2ccc(C)cc2)c1=O was read as NadD inh 14, ABHD5-PLIN5 inh 17, core dimer inh 57* and rCAG binder 4.
`C/C=C\C=C\C(=O)N1CC2(CC(c3cccc(NC(=O)CC)c3)=NO2)C[C@H]1C(N)=O` (some centres undefined) gave NadD inh -2, ABHD5-PLIN5 inh 11, core dimer inh 48* and rCAG binder 9.
`CCc1ccc(S(=O)(=O)/N=C2\C=C(Nc3ccc(O)cc3)C(=O)c3ccccc32)cc1` gave NadD inh 12, ABHD5-PLIN5 inh 3 and core dimer inh -3.
Screening C=CCN1C(=O)/C(=C/C(=O)OC)S/C1=N\NC(=O)c1ccccc1 returned NadD inh -8, ABHD5-PLIN5 inh 23*, core dimer inh 1 and rCAG binder -4.
`COc1ccc(C(C[N+](=O)[O-])C2(c3ccc(OC)c(OC)c3)C(=O)c3ccccc3C2=O)cc1` (centres undefined) gave NadD inh 2, ABHD5-PLIN5 inh 84* and core dimer inh -42.
For Cn1c(Cc2cccs2)nnc1SCC(=O)Nc1ccc2c(c1)OCCO2 the results were rCAG binder 2.
For COC(=O)c1ccc2nc(-c3ccco3)c(Cc3ccccc3OC)n2c1 the results were rCAG binder 22.
`O=c1cc(CN2CCN(c3ccccc3)CC2)nc2scc(-c3ccccc3)n12` gave NadD inh 30, ABHD5-PLIN5 inh -2, core dimer inh 46* and rCAG binder 5.
`CCCNC(=O)Cn1c(=O)/c(=C\c2ccc(-c3ccc([N+](=O)[O-])cc3)o2)s/c1=C\C(=O)C(C)(C)C` gave NadD inh 30*, ABHD5-PLIN5 inh -4 and core dimer inh 13.
OC[C@@H]1CN(Cc2ccco2)C[C@H](n2cnc3c(NC4CCCC4)ncnc32)O1 was read as NadD inh -3, ABHD5-PLIN5 inh 15 and rCAG binder 0.
`CCn1c(COc2cccc(C)c2)nnc1SCC(=O)Nc1cccc(C(=O)O)c1` gave NadD inh 2, ABHD5-PLIN5 inh 7, core dimer inh 2 and rCAG binder -1.
CCCCOCCCNC(=O)C[C@@H]1C(=O)N2CCCC3=C2[C@@]1(C(=O)OCC)CCC3 was read as rCAG binder -4.
Screening COc1ccc(-c2nc3ccc(Br)cn3c2Cc2cccc(F)c2)cc1OC returned NadD inh 12, ABHD5-PLIN5 inh -11 and rCAG binder 15.
CC1CCc2c(sc(NC(=O)c3ccc(Cn4cc([N+](=O)[O-])cn4)o3)c2C#N)C1 (centres undefined) was read as NadD inh 14, ABHD5-PLIN5 inh -2, core dimer inh 85* and rCAG binder 30.
